System: Human immunodeficiency virus 1
Assay: Antiviral activity against HIV1 isolate 204 harboring reverse transcriptase M41L/L210W/T215Y/M184V mutant gene by phenosense assay relative to wild type
Format: functional
Settings: not given
Procedure, shortened: (§1)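 PhenoSense HIV recombinant virus assay: patient-derived HIV-1 with major NRTI resistance mutations tested against increasing drug concentrations to give inhibition curves. EC50 is the concentration giving 50% inhibition. Fold change is the test recombinant EC50 divided by the EC50 of a drug-sensitive wild-type reference virus. Panel of 30 NRTI-resistant isolates plus two wild-type viruses.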

Structure (SMILES) | fold change (FC)
CCCCCCCCCCCCCCCCOCCCOP(=O)(O)CO[C@H](C)Cn1cnc2c(N)ncnc21 [TENOFOVIR EXALIDEX] | 1.4

System: Human immunodeficiency virus 1
Assay: Antiviral activity against HIV1 isolate 180 harboring reverse transcriptase K65R mutant gene obtained as site-directed mutant of NL4-3 by phenosense assay relative to wild type
Format: functional
Settings: not given
Procedure, shortened: (§2)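 Recombinant-virus PhenoSense HIV assay run on a panel of 30 NRTI-resistant HIV-1 mutants and two wild-type viruses. Each virus is tested across increasing drug concentrations to give an inhibition curve and EC50. Fold change is the test recombinant EC50 divided by the EC50 of the drug-sensitive wild-type reference virus.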

Structure (SMILES) | fold change (FC)
CCCCCCCCCCCCCCCCOCCCOP(=O)(O)CO[C@H](C)Cn1cnc2c(N)ncnc21 [TENOFOVIR EXALIDEX] | 2.6

System: Human immunodeficiency virus 1
Assay: Antiviral activity against HIV1 isolate 200 harboring reverse transcriptase M41L/L210W/T215Y mutant gene by phenosense assay
Format: functional, organism-based
Settings: Human immunodeficiency virus 1, isolate 200
Procedure, shortened: as §2

Structure (SMILES) | EC50
CCCCCCCCCCCCCCCCOCCCOP(=O)(O)CO[C@H](C)Cn1cnc2c(N)ncnc21 [TENOFOVIR EXALIDEX] | 6 nM

System: Human immunodeficiency virus 1
Assay: Antiviral activity against HIV1 isolate 162 harboring reverse transcriptase A62V/V75I/F77L/Y115F/F116Y/Q151M/M184V mutant gene by phenosense assay
Format: functional, organism-based
Settings: Human immunodeficiency virus 1, isolate 162
Procedure, shortened: as §2

Structure (SMILES) | EC50
CCCCCCCCCCCCCCCCOCCCOP(=O)(O)CO[C@H](C)Cn1cnc2c(N)ncnc21 [TENOFOVIR EXALIDEX] | 3.1 nM

System: Human immunodeficiency virus 1
Assay: Antiviral activity against HIV1 isolate 217 harboring reverse transcriptase D67N/K70E/M184V mutant gene by phenosense assay relative to wild type
Format: functional
Settings: not given
Procedure, shortened: as §1

Structure (SMILES) | fold change (FC)
CCCCCCCCCCCCCCCCOCCCOP(=O)(O)CO[C@H](C)Cn1cnc2c(N)ncnc21 [TENOFOVIR EXALIDEX] | 0.78

System: Human immunodeficiency virus 1
Assay: Antiviral activity against HIV1 isolate 217 harboring reverse transcriptase D67N/K70E/M184V mutant gene by phenosense assay
Format: functional, organism-based
Settings: Human immunodeficiency virus 1, isolate 217
Procedure, shortened: as §1

Structure (SMILES) | EC50
CCCCCCCCCCCCCCCCOCCCOP(=O)(O)CO[C@H](C)Cn1cnc2c(N)ncnc21 [TENOFOVIR EXALIDEX] | 1.5 nM

System: Human immunodeficiency virus 1
Assay: Antiviral activity against HIV1 isolate 201 harboring reverse transcriptase M41L/L210W/T215Y mutant gene by phenosense assay relative to wild type
Format: functional
Settings: not given
Procedure, shortened: as §1

Structure (SMILES) | fold change (FC)
CCCCCCCCCCCCCCCCOCCCOP(=O)(O)CO[C@H](C)Cn1cnc2c(N)ncnc21 [TENOFOVIR EXALIDEX] | 3.5

System: Human immunodeficiency virus 1
Assay: Antiviral activity against HIV1 isolate 212 harboring reverse transcriptase L210W/T215Y mutant gene by phenosense assay
Format: functional, organism-based
Settings: Human immunodeficiency virus 1, isolate 212
Procedure, shortened: as §1

Structure (SMILES) | EC50
CCCCCCCCCCCCCCCCOCCCOP(=O)(O)CO[C@H](C)Cn1cnc2c(N)ncnc21 [TENOFOVIR EXALIDEX] | 2.8 nM

System: Human immunodeficiency virus 1
Assay: Antiviral activity against HIV1 isolate 157 harboring reverse transcriptase L74V/M184V mutant gene by phenosense assay
Format: functional, organism-based
Settings: Human immunodeficiency virus 1, isolate 157
Procedure, shortened: as §2

Structure (SMILES) | EC50
CCCCCCCCCCCCCCCCOCCCOP(=O)(O)CO[C@H](C)Cn1cnc2c(N)ncnc21 [TENOFOVIR EXALIDEX] | 0.66 nM

System: Human immunodeficiency virus 1
Assay: Antiviral activity against HIV1 isolate 220 harboring reverse transcriptase K70E/M184V mutant gene by phenosense assay relative to wild type
Format: functional
Settings: not given
Procedure, shortened: as §1

Structure (SMILES) | fold change (FC)
CCCCCCCCCCCCCCCCOCCCOP(=O)(O)CO[C@H](C)Cn1cnc2c(N)ncnc21 [TENOFOVIR EXALIDEX] | 0.71

System: Human immunodeficiency virus 1
Assay: Antiviral activity against HIV1 isolate 211 harboring reverse transcriptase D67N/K70R/T215F/K219E/M184V mutant gene by phenosense assay
Format: functional, organism-based
Settings: Human immunodeficiency virus 1, isolate 211
Procedure, shortened: as §1

Structure (SMILES) | EC50
CCCCCCCCCCCCCCCCOCCCOP(=O)(O)CO[C@H](C)Cn1cnc2c(N)ncnc21 [TENOFOVIR EXALIDEX] | 1.9 nM

System: Human immunodeficiency virus 1
Assay: Antiviral activity against HIV1 isolate 180 harboring reverse transcriptase K65R mutant gene obtained as site-directed mutant of NL4-3 by phenosense assay
Format: functional, organism-based
Settings: Human immunodeficiency virus 1, isolate 180
Procedure, shortened: as §2

Structure (SMILES) | EC50
CCCCCCCCCCCCCCCCOCCCOP(=O)(O)CO[C@H](C)Cn1cnc2c(N)ncnc21 [TENOFOVIR EXALIDEX] | 4.7 nM

System: Human immunodeficiency virus 1
Assay: Antiviral activity against HIV1 isolate 063 harboring reverse transcriptase M41L/D67N/K70R/M184V/L210W/T215Y/K219E mutant gene by phenosense assay relative to wild type
Format: functional
Settings: not given
Procedure, shortened: as §2

Structure (SMILES) | fold change (FC)
CCCCCCCCCCCCCCCCOCCCOP(=O)(O)CO[C@H](C)Cn1cnc2c(N)ncnc21 [TENOFOVIR EXALIDEX] | 2.8

System: Human immunodeficiency virus 1
Assay: Antiviral activity against HIV1 isolate 071 harboring reverse transcriptase 65R/S68N/184V mutant gene by phenosense assay
Format: functional, organism-based
Settings: Human immunodeficiency virus 1, isolate 071
Procedure, shortened: as §2

Structure (SMILES) | EC50
CCCCCCCCCCCCCCCCOCCCOP(=O)(O)CO[C@H](C)Cn1cnc2c(N)ncnc21 [TENOFOVIR EXALIDEX] | 2.7 nM

System: Human immunodeficiency virus 1
Assay: Antiviral activity against HIV1 isolate 057 expressing wild type reverse transcriptase gene by phenosense assay
Format: functional, organism-based
Settings: Human immunodeficiency virus 1, isolate 057
Procedure, shortened: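 In the PhenoSense recombinant virus assay, virus was tested against increasing drug concentrations. EC50 came from the inhibition curve and was compared with a drug-sensitive reference virus.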

Structure (SMILES) | EC50
CCCCCCCCCCCCCCCCOCCCOP(=O)(O)CO[C@H](C)Cn1cnc2c(N)ncnc21 [TENOFOVIR EXALIDEX] | 1.6 nM

System: Human immunodeficiency virus 1
Assay: Antiviral activity against HIV1 isolate 060 harboring reverse transcriptase M41L/D67N/K70R/L210W/T215Y/K219E mutant gene by phenosense assay
Format: functional, organism-based
Settings: Human immunodeficiency virus 1, isolate 060
Procedure, shortened: as §2

Structure (SMILES) | EC50
CCCCCCCCCCCCCCCCOCCCOP(=O)(O)CO[C@H](C)Cn1cnc2c(N)ncnc21 [TENOFOVIR EXALIDEX] | 9.6 nM

System: Human immunodeficiency virus 1
Assay: Antiviral activity against HIV1 isolate 066 harboring reverse transcriptase 184V mutant gene by phenosense assay relative to wild type
Format: functional
Settings: not given
Procedure, shortened: as §2

Structure (SMILES) | fold change (FC)
CCCCCCCCCCCCCCCCOCCCOP(=O)(O)CO[C@H](C)Cn1cnc2c(N)ncnc21 [TENOFOVIR EXALIDEX] | 0.73

— ChEMBL document CHEMBL1629690, “Development of hexadecyloxypropyl tenofovir (CMX157) for treatment of infection caused by wild-type and nucleoside/nucleotide-resistant HIV” (Antimicrob Agents Chemother, 2010)
